We go through 11 compounds from PubChem BioAssay.

The structures appear in SMILES notation. Active and inactive are the calls of the source.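 How the source made its calls, unless noted: active means GFP response above 150% of the DMSO level; inconclusive means fewer than 70 events counted for a yeast strain; inactive means the rest.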

The nature of test [1]: RPL19A-GFP modulators, yeast TOR pathway, confirmation, cell-based, S. cerevisiae, flow cytometry, cherry picks, mother/daughter gates (AID 2270;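 active means GFP response below 50% of the DMSO control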). The conditions noted are these: S. cerevisiae RPL19A-GFP strain, 3 h, at 10 µM, stronger effect = lower value, 100 = same GFP as DMSO wells.
A short description of test [2]: LAP4-GFP expression modulators in yeast, confirmation, cell-based, cherry picks, flow cytometry, mother/daughter gates (AID 2271;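 active means GFP response above 150% of the DMSO control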;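 further: ratio of sample to DMSO plate mean so 100% equals DMSO level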). Particulars: S. cerevisiae LAP4-GFP strain, 3 h, at 10 µM, stronger effect = higher value, 100 means same as DMSO control. The gist of the method:
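Material: Alexa Fluor 633-labelled Saccharomyces cerevisiae GFP-fusion strain, single-plex | Amount: Yeast cells seeded at OD600 of 0.2 | Buffer or medium: SC growth medium | Schedule: 3 h exposure, 30 °C | Measured by: HT flow cytometry, GFP fluorescence channel | Evaluation: % GFP response vs DMSO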
Background: Flow cytometry measures light scatter and fluorescence of single cells or particles in a stream.

Test [3] can be described thus: modulators of MEP2-GFP levels in yeast, confirmation, S. cerevisiae, flow cytometry GFP, cherry picks (AID 2272;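 active means GFP response above 150% of the DMSO control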;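 further: ratio of well signal to plate DMSO mean so 100% equals DMSO level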). Particulars: S. cerevisiae MEP2-GFP strain, 3 h, at 10 µM, stronger effect = higher value.
Test [4] can be described thus: AGP1-GFP expression modulators, hit retest, confirmation, cell-based, flow cytometry, S. cerevisiae, cherry picks (AID 2273).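 Further: median GFP channel fluorescence over the whole cell population gate.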 The conditions noted are these: S. cerevisiae AGP1-GFP strain, 3 h, at 10 µM.
The nature of test [5]: modulators of CIT2-GFP expression in yeast, confirmation, S. cerevisiae, GFP fusion, cherry picks, mother/daughter gates (AID 2274). Particulars: S. cerevisiae CIT2-GFP strain, flow cytometry, 3 h, at 10 µM, stronger effect = higher value.
[6] abbreviates: measured here: daughter cell gate.
The mark [7] stands for this setting: measured here: mother cell gate.
Where [8] appears, read: measured here: daughter cell gate response.
[9] abbreviates: measured here: mother cell gate response.

For `Cc1ccc(-c2nc(NC(=O)c3nn(C)cc3[N+](=O)[O-])sc2C)cc1`, the GFP response vs DMSO in test [1] is 100% (inactive); in test [1] (setting [6]), 97.3%; in test [1] (setting [7]), 101%; in test [3], 102% (inactive). Also, the values for the GFP response relative to DMSO in test [2], in test [2] (setting [8]) and in test [2] (setting [9]) were 98.7% (inactive), 97.2% and 101%, respectively. For the same compound, the GFP response, % of DMSO in test [4] is 101% (inactive); in test [5], 96.5% (inactive); in test [5] (setting [6]), 91.5%; in test [5] (setting [7]), 97.7%.

For `Cc1ccc(/C=C2\SC(=S)N(CC3CCCO3)C2=O)o1` (stereo unspecified), the GFP response vs DMSO in test [1] is 93.8% (inactive); in test [1] (setting [6]), 94.2%; in test [1] (setting [7]), 93.5%; in test [3] it was 143% (inactive). Further, the GFP response relative to DMSO in test [2] is 189% (active); in test [2] (setting [8]), 167%; in test [2] (setting [9]), 194%. The GFP response, % of DMSO in test [4] was 100% (inactive); in test [5] it was 98.6% (inactive); in test [5] (setting [6]) it was 97.6%; in test [5] (setting [7]) it was 98.2%.

On to `CS(=O)(=O)c1nc(-c2cccs2)cc(C(F)(F)F)n1`, for which the GFP response vs DMSO in test [1] was 93% (inactive); in test [1] (setting [6]), 95.2%; in test [1] (setting [7]), 88.6%; in test [3] it was 143% (inactive). For the same compound, the GFP response relative to DMSO in test [2] is 176% (active); in test [2] (setting [8]), 164%; in test [2] (setting [9]) it was 180%. The GFP response, % of DMSO in test [4] is 118% (inactive); in test [5], 94.4% (inactive); in test [5] (setting [6]), 99.2%; in test [5] (setting [7]), 89.5%.

In the case of `Cc1ccc(N2CCN(C(=O)c3ccccc3Br)CC2)c(C)c1`, the GFP response vs DMSO in test [1] was 100% (inactive); in test [1] (setting [6]), 97.6%; in test [1] (setting [7]), 101%; in test [3], 98.3% (inactive). Further, the GFP response relative to DMSO is 95.4% (inactive) in test [2], 92.8% in test [2] (setting [8]) and 96.1% in test [2] (setting [9]). In addition, the GFP response, % of DMSO was 92.1% (inactive) in test [4], 96.9% (inactive) in test [5], 97.2% in test [5] (setting [6]) and 96.1% in test [5] (setting [7]).

As to `COc1ccc(-c2cc(=O)n(-c3nc4ccccc4[nH]3)[nH]2)cc1`, the GFP response vs DMSO was 98.6% (inactive) in test [1], 101% in test [1] (setting [6]), 99.3% in test [1] (setting [7]) and 103% (inactive) in test [3]. The GFP response relative to DMSO in test [2] was 117% (inactive); in test [2] (setting [8]), 119%; in test [2] (setting [9]) it was 113%. For the same compound, the GFP response, % of DMSO in test [4] was 98% (inactive); in test [5] it was 95.9% (inactive); in test [5] (setting [6]), 97.4%; in test [5] (setting [7]), 94.4%.

In the case of `O=C1C(Cl)=C(NCCc2ccccc2)C(=O)N1CCc1ccccc1`, the GFP response vs DMSO in test [1] was 103% (inactive); in test [1] (setting [6]) it was 103%; in test [1] (setting [7]), 104%; in test [3], 112% (inactive). Further, the GFP response relative to DMSO in test [2] is 106% (inactive); in test [2] (setting [8]), 107%; in test [2] (setting [9]), 101%. The GFP response, % of DMSO is 103% (inactive) in test [4], 106% (inactive) in test [5], 106% in test [5] (setting [6]) and 106% in test [5] (setting [7]).

Consider `O=C(O)Cc1sc(Nc2ccccc2)nc1-c1cccs1`, for which the GFP response vs DMSO in test [1] is 97.8% (inactive); in test [1] (setting [6]) it was 98%; in test [1] (setting [7]) it was 97.9%; in test [3], 110% (inactive). In addition, the figures for the GFP response relative to DMSO in test [2], in test [2] (setting [8]) and in test [2] (setting [9]) were 149% (inactive), 144% and 156%, respectively. Further, the GFP response, % of DMSO was 99.7% (inactive) in test [4], 104% (inactive) in test [5], 104% in test [5] (setting [6]) and 103% in test [5] (setting [7]).

In the case of `CCN1CCN(C(=O)C2CCN(c3nnc(C)c4c(C)n(-c5ccc(C)cc5)nc34)CC2)CC1`, the GFP response vs DMSO in test [1] was 97.2% (inactive); in test [1] (setting [6]), 96.5%; in test [1] (setting [7]) it was 97.8%; in test [3], 104% (inactive). The GFP response relative to DMSO was 102% (inactive) in test [2], 101% in test [2] (setting [8]) and 101% in test [2] (setting [9]). Also, the GFP response, % of DMSO in test [4] was 106% (inactive); in test [5], 99.3% (inactive); in test [5] (setting [6]), 102%; in test [5] (setting [7]), 98%.

Take `C/C(=N\NC(=O)c1cccc(Cl)c1)c1cccc(NC(=O)C(C)C)c1`: the GFP response vs DMSO is 96.2% (inactive) in test [1], 98.1% in test [1] (setting [6]), 95.6% in test [1] (setting [7]) and 103% (inactive) in test [3]. The results for the GFP response relative to DMSO in test [2], in test [2] (setting [8]) and in test [2] (setting [9]) were 92.9% (inactive), 94.4% and 92.3%, respectively. For the same compound, the GFP response, % of DMSO in test [4] was 99.8% (inactive); in test [5], 100% (inactive); in test [5] (setting [6]), 99.3%; in test [5] (setting [7]), 103%.

As for `COc1ccc(C(=O)NNC(=S)NC(=O)/C=C/c2cccs2)cc1`, the GFP response vs DMSO in test [1] is 106% (inactive); in test [1] (setting [6]), 109%; in test [1] (setting [7]) it was 104%; in test [3] it was 120% (inactive). In addition, the results for the GFP response relative to DMSO in test [2], in test [2] (setting [8]) and in test [2] (setting [9]) were 201% (active), 173% and 198%, respectively. The GFP response, % of DMSO is 121% (inactive) in test [4], 108% (inactive) in test [5], 112% in test [5] (setting [6]) and 100% in test [5] (setting [7]).

For `O=C1c2ccccc2C(=O)C2OC12` (stereo unspecified), the GFP response vs DMSO in test [1] is 101% (inactive); in test [1] (setting [6]), 99.6%; in test [1] (setting [7]) it was 88.1%; in test [3], 226% (active). Further, the values for the GFP response relative to DMSO in test [2], in test [2] (setting [8]) and in test [2] (setting [9]) were 218% (active), 179% and 201%, respectively. Besides, the GFP response, % of DMSO in test [4] was 133% (inactive); in test [5], 101% (inactive); in test [5] (setting [6]), 100%; in test [5] (setting [7]) it was 85.8%.
